Source: ChEMBL document CHEMBL3351805, “Giffonins A-I, antioxidant cyclized diarylheptanoids from the leaves of the hazelnut tree (Corylus avellana), source of the Italian PGI product "Nocciola di Giffoni"” (J Nat Prod, 2015)

Legend:
[1] = tested on: Plasma; experiment: Antioxidant activity in human plasma assessed as H2O2/Fe2+-induced lipid peroxidation at 10 uM after 30 mins by TBARS assay; assay type: functional, cell-free
Method in brief: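 Reaction stopped on ice; TCA/HCl precipitation, centrifugation at 1200g. Supernatant boiled 15 min with thiobarbituric acid in Tris pH 7.0. A532 converted to TBARS via ε = 156 000 M⁻¹ cm⁻¹. Three independent experiments; paired Student's t test.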

[2] = tested on: Plasma; experiment: Antioxidant activity in human plasma assessed as H2O2-induced lipid peroxidation at 10 uM after 30 mins by TBARS assay; assay type: functional, cell-free
Method in brief: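 Fresh plasma from medication-free human donors, incubated 30 min at 37 °C with compound (final 0.1–100 μM; DMSO <0.05% final) plus 2 mM H₂O₂. Stopped on ice, then mixed with an equal volume of cold 20% TCA in 0.6 M HCl and spun. Supernatant heated 15 min with 0.12 M TBA in 0.26 M Tris pH 7.0. TBARS read at 532 nm (ε = 156 000 M⁻¹ cm⁻¹). n=3 independent experiments.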

| SMILES | inhibition [1] | inhibition [2] |
| --- | --- | --- |
| COc1c2cc(c(OC)c1O)Oc1ccc(cc1)[C@@H](O)CC(=O)CC/C=C/2 | 7.3% | 2.2% |
| COc1c2cc(c(OC)c1O)Oc1ccc(cc1)CC[C@@H](O)CC/C=C\2 | 28.2% | 16.4% |
| COc1c2cc(c(OC)c1O)Oc1ccc(cc1)CCC(=O)C[C@@H](O)/C=C\2 | 12% | 12.1% |
| O=C1/C=C/CCc2ccc(O[C@@H]3O[C@H](CO)[C@@H](O)[C@H](O)[C@H]3O)c(c2)-c2cc(ccc2O[C@@H]2OC[C@H](O)[C@H](O)[C@H]2O)CC1 | 18.1% | 12.6% |
| COc1c2cc(c(OC)c1O)Oc1ccc(cc1)CC[C@@H](O)/C=C/C=C\2 | 35.5% | 37.6% |
| COc1c2cc(c(OC)c1O)Oc1ccc(cc1)CCC(=O)CC/C=C/2 | 36.8% | 8.1% |
| COc1c2cc(c(OC)c1O)Oc1ccc(cc1)CCC(=O)CC/C=C\2 | 63.2% | 64.3% |
| COc1c2cc(c(OC)c1O)Oc1ccc(cc1)CCCC[C@@H](O)/C=C\2 | 30.8% | 20.8% |
| COc1cc(/C=C/C(=O)CC(=O)/C=C/c2ccc(O)c(OC)c2)ccc1O | 18.6% | 19.2% |
| COc1c(O)cc2cc1Oc1ccc(cc1)CC[C@@H](O)/C=C/C=C\2 | 50.6% | 55.8% |
